{"source": "ChEMBL document CHEMBL1133019", "about": "“Synthesis, spectroscopy, and cytotoxicity of glycosylated acetogenin derivatives as promising molecules for cancer therapy” (J Med Chem, 2000)", "key": {"L1210 [1]": {"test_system": "L1210", "assay": "Cell Cycle inhibition against mouse lymphocytic leukemia cells (L1210) at 10 uM", "type": "functional", "procedure,_shortened": "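L1210 cells cultured 24 h with compound, alongside a compound-free control flask; BrdU added after 15 min. Cells ethanol-permeabilized, stained with rat anti-BrdU then FITC goat secondary, counterstained with propidium iodide, analysed by flow cytometry. Percentage of cells in each cell-cycle phase calculated from histograms.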"}, "[2]": {"assay": "Cytotoxic activity against human epidermoid carcinoma cells (KB)", "type": "functional", "procedure,_shortened": "(§1)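 Adherent monolayers seeded 24 h before treatment; 3-fold serial dilutions added; 72 h at 37 °C, humidified 5% CO2. Cells formol-fixed, methylene blue stained, washed, dye released with 0.1 M HCl, absorbance at 620 nm. Proliferation as % of acetogenin-free control; EC50 (50% growth inhibition) read from dose-response curves.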"}, "L1210 [3]": {"test_system": "L1210", "assay": "Cytotoxic activity against mouse lymphocytic leukemia cells (L1210)", "type": "functional, cell-based", "procedure,_shortened": "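L1210 in RPMI 1640 with 10% FBS, 2 mM L-glutamine, penicillin/streptomycin; doubling time about 13 h. Exponentially growing cells (1 × 10^4/well) exposed 72 h at 37 °C to drug dilutions prepared from DMSO solutions in medium. Coulter counter cell counts, triplicates, as % of triplicate controls; IC50 from residual cells vs concentration on semilog scale.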"}, "Vero": {"test_system": "Vero", "assay": "Cytotoxic activity against african green monkey (Cercopithecus aethiops) kidney epithelial cells (VERO)", "type": "functional, cell-based", "settings": "Chlorocebus sabaeus", "procedure,_shortened": "as §1"}}, "note": "Where “and” joins values, the source holds several entries; their conditions need not be identical. Identical values can stand only once."}
{"smiles": "CCCCCC[C@H](O)CCC[C@H](OC[C@H]1O[C@@H](O)[C@H](O)[C@@H](O)[C@@H]1O)[C@H]1CC[C@H]([C@H]2CC[C@H]([C@H](O)CCCCCCCCCCCCC3C[C@H](C)OC3=O)O2)O1", "note": "(some centres not stated)", "values": [{"measurement": "inhibition at 10 µM", "setting": "L1210 [1]", "result": 54, "unit": "%"}, {"measurement": "EC50", "setting": "[2]", "result": 0.009, "unit": "µM"}, {"measurement": "EC50", "setting": "L1210 [3]; l1210", "result": "0.01 µM and 0.08 µM"}]}
{"smiles": "CCCCCC[C@@H](CCC[C@H](OC(C)=O)[C@H]1CC[C@H]([C@H]2CC[C@H]([C@@H](CCCCCCCCCCCCC3=C[C@H](C)OC3=O)OC(C)=O)O2)O1)OC[C@H]1O[C@@H](OC(C)=O)[C@H](OC(C)=O)[C@@H](OC(C)=O)[C@@H]1OC(C)=O", "values": [{"measurement": "EC50", "setting": "[2]", "result": 0.00096, "unit": "µM"}, {"measurement": "EC50", "setting": "Vero", "result": 0.02, "unit": "µM"}, {"measurement": "EC50", "setting": "L1210 [3]; Mus musculus, L1210", "result": 0.3, "unit": "µM"}]}
{"smiles": "CCCCCC[C@H](O)CCC[C@H](OC[C@H]1O[C@@H](O)[C@H](O)[C@@H](O)[C@@H]1O)[C@H]1CC[C@H]([C@H]2CC[C@H]([C@@H](CCCCCCCCCCCCC3=C[C@H](C)OC3=O)OC[C@H]3O[C@@H](O)[C@H](O)[C@@H](O)[C@@H]3O)O2)O1", "values": [{"measurement": "EC50", "setting": "[2]", "result": 1.05, "unit": "µM"}, {"measurement": "EC50", "setting": "Vero", "result": 1.05, "unit": "µM"}, {"measurement": "EC50", "setting": "L1210 [3]; Mus musculus, L1210", "result": 10, "unit": "µM"}]}
{"smiles": "CCCCCC[C@H](O)CCC[C@H](OC[C@H]1O[C@@H](OCc2ccccc2)[C@H](OCc2ccccc2)[C@@H](OCc2ccccc2)[C@@H]1OCc1ccccc1)[C@H]1CC[C@H]([C@H]2CC[C@H]([C@H](O)CCCCCCCCCCCCC3=C[C@H](C)OC3=O)O2)O1", "values": [{"measurement": "EC50", "setting": "L1210 [3]; Mus musculus, L1210", "result": 0.05, "unit": "µM"}]}
{"smiles": "CCCCCC[C@@H](CCC[C@H](OC(C)=O)[C@H]1CC[C@H]([C@H]2CC[C@H]([C@@H](CCCCCCCCCCCCC3=C[C@H](C)OC3=O)OC(C)=O)O2)O1)OC[C@H]1O[C@@H](O)[C@H](O)[C@@H](O)[C@@H]1O", "values": [{"measurement": "EC50", "setting": "[2]", "result": 0.011, "unit": "µM"}, {"measurement": "EC50", "setting": "Vero", "result": 0.34, "unit": "µM"}, {"measurement": "EC50", "setting": "L1210 [3]; Mus musculus, L1210", "result": 0.017, "unit": "µM"}]}
{"smiles": "CCCCCC[C@H](O)CCC[C@H](O)[C@H]1CC[C@H]([C@H]2CC[C@H]([C@@H](CCCCCCCCCCCCC3=C[C@H](C)OC3=O)OC[C@H]3O[C@H](OCc4ccccc4)[C@H](OCc4ccccc4)[C@@H](OCc4ccccc4)[C@@H]3OCc3ccccc3)O2)O1", "values": [{"measurement": "inhibition at 10 µM", "setting": "L1210 [1]", "result": 65, "unit": "%"}]}
{"smiles": "CCCCCC[C@H](O)CCC[C@H](O)[C@H]1CC[C@H]([C@H]2CC[C@H]([C@H](O)CCCCCCCCCCCCC3C[C@H](C)OC3=O)O2)O1", "note": "(some centres not stated)", "values": [{"measurement": "EC50", "setting": "[2]", "result": 0.00024, "unit": "µM"}, {"measurement": "EC50", "setting": "Vero", "result": 0.016, "unit": "µM"}, {"measurement": "EC50", "setting": "L1210 [3]; Mus musculus, L1210", "result": "< 0.00025", "unit": "µM"}]}
{"smiles": "CCCCCC[C@H](O)CCC[C@H](O)[C@H]1CC[C@H]([C@H]2CC[C@H]([C@H](O)CCCCCCCCCCCCC3=C[C@H](C)OC3=O)O2)O1", "note": "[SQUAMOCIN]", "values": [{"measurement": "EC50", "setting": "[2]", "result": 0.00024, "unit": "µM"}, {"measurement": "EC50", "setting": "Vero", "result": 0.016, "unit": "µM"}, {"measurement": "EC50", "setting": "L1210 [3]; Mus musculus, L1210", "result": "< 0.00025", "unit": "µM"}]}
{"smiles": "CC[C@]1(O)C[C@@H]2CN(CCc3c([nH]c4ccccc34)[C@@](C(=O)OC)(c3cc4c(cc3OC)N(C)[C@H]3[C@@](O)(C(=O)OC)[C@H](OC(C)=O)[C@]5(CC)C=CCN6CC[C@]43[C@@H]65)C2)C1", "note": "[VINBLASTINE]", "values": [{"measurement": "EC50", "setting": "[2]", "result": 0.0012, "unit": "µM"}, {"measurement": "EC50", "setting": "Vero", "result": "< 3.7", "unit": "µM"}]}
